For twelve compounds, MIC results are on record in ChEMBL document CHEMBL3739379, “Anti-Candida activity and cytotoxicity of a large library of new N-substituted-1,3-thiazolidin-4-one derivatives” (Eur J Med Chem, 2016).

Values after ≈ are worked out from the molar mass of the structure shown. A value given as a limit tells only on which side of the number the result lay.

Holding throughout (format): functional
The test system of assay [1] is Staphylococcus aureus. Description: Antibacterial activity against Staphylococcus aureus after 18 to 22 hrs by broth microdilution method. Summed up:
(§1)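 Broth microdilution per NCCLS in Mueller-Hinton II broth; isolates subcultured for purity. Compounds dissolved in DMSO, serial dilutions 256 to 0.5 µg/mL; inoculum 10^5/mL. Controls: organism without compound, medium only. Incubation 18 to 22 h at 35 °C. MIC is the lowest concentration giving complete growth inhibition, read by unaided eye.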

The test system of assay [2] is Staphylococcus warneri. Description: Antibacterial activity against Staphylococcus warneri after 18 to 22 hrs by broth microdilution method. Summed up:
as §1

The subject of assay [3] is Enterococcus faecalis. Description: Antibacterial activity against […] faecalis after 18 to 22 hrs by broth microdilution method. Summed up:
as §1

Assay [4] concerns Staphylococcus haemolyticus. Description: Antibacterial activity against Staphylococcus haemolyticus after 18 to 22 hrs by broth microdilution method. Put shortly:
as §1

Assay [5] concerns Escherichia coli. Description: Antibacterial activity against Escherichia coli at after 18 to 22 hrs by broth microdilution method. Put shortly: as §1
For assay [6], the system named is Proteus mirabilis. Description: Antibacterial activity against Proteus mirabilis after 18 to 22 hrs by broth microdilution method. Summed up: as §1
Assay [7] has as its system Enterobacter sp. Description: Antibacterial activity against Enterobacter sp. after 18 to 22 hrs by broth microdilution method. Summed up:
as §1

Assay [8] relates to Klebsiella oxytoca. Description: Antibacterial activity against Klebsiella oxytoca after 18 to 22 hrs by broth microdilution method. Summed up: as §1
Assay [9] relates to Candida albicans. Description: Antifungal activity against Candida albicans clinical isolate after 24 hrs by sabouraud dextrose broth based microdilution method. Summed up: (§2)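 Clinical isolates identified by conventional methods and subcultured for purity. Broth microdilution per NCCLS in Sabouraud dextrose broth; compounds dissolved in DMSO and serially diluted; inoculum 10^3/mL. Controls: fungi without compound, medium only. Incubated 24 h at 37 °C. MIC is the lowest concentration with complete growth inhibition by unaided eye. Values are geometric means over isolates per species.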

Assay [10] concerns Nakaseomyces glabratus. Description: Antifungal activity against Candida glabrata clinical isolate after 24 hrs by sabouraud dextrose broth based microdilution method. Put shortly:
as §2

For assay [11], the system named is Candida tropicalis. Description: Antifungal activity against Candida tropicalis clinical isolate after 24 hrs by sabouraud dextrose broth based microdilution method. Put shortly:
as §2

Assay [12] has as its system Pichia kudriavzevii. Description: Antifungal activity against Candida krusei clinical isolate after 24 hrs by sabouraud dextrose broth based microdilution method. Summed up: as §2
Assay [13] concerns Candida parapsilosis. Description: Antifungal activity against Candida parapsilosis clinical isolate after 24 hrs by sabouraud dextrose broth based microdilution method. The following applies: Lodderomyces parapsilosis. Put shortly:
as §2

Assay [14] has as its system [Candida] sake. Description: Antifungal activity against Candida sake clinical isolate after 24 hrs by sabouraud dextrose broth based microdilution method. The following applies: Fermentozyma sake. Summed up: as §2

As to `O=C1CS/C(=N\N=C\c2ccc3c(c2)OCO3)N1Cc1ccc([N+](=O)[O-])cc1`, the minimal inhibitory concentration (MIC) in assay [1], in [2], in assay [3], in [4], in [5] and in [6] was greater than 256 µg/mL in each case. The minimum inhibitory concentration (MIC) is greater than 256 µg/mL in [7]; greater than 256 µg/mL in assay [8]; 256 µg/mL (≈ 643 µM) in assay [9]; 32 µg/mL (≈ 80.3 µM) in assay [10]; 16 µg/mL (≈ 40.2 µM) in assay [11]; 8 µg/mL (≈ 20.1 µM) in assay [12]. For the same compound, the minimum inhibitory concentration (MIC) in assay [13] and in assay [14] was 16 µg/mL (≈ 40.2 µM) in each case.

As to `O=C1CS/C(=N\N=C\c2cccnc2)N1Cc1cccc2ccccc12`, the MIC in assay [1], in assay [2], in assay [3], in assay [4], in assay [5] and in [6] was greater than 256 µg/mL throughout. In addition, the MIC in assay [7] is greater than 256 µg/mL; in [8], greater than 256 µg/mL; in [9] it was 4 µg/mL (≈ 11.1 µM); in assay [10], 8 µg/mL (≈ 22.2 µM); in assay [11], 8 µg/mL (≈ 22.2 µM); in assay [12], 32 µg/mL (≈ 88.8 µM). Further, the MIC in assay [13] and in assay [14] was 32 µg/mL (≈ 88.8 µM) in each case.

As for `O=C1CS/C(=N\N=C\c2ccco2)N1Cc1cccc2ccccc12`, the MIC in [1], in assay [2], in assay [3], in assay [4], in [5] and in assay [6] was greater than 256 µg/mL each time. Besides, the MIC in assay [7] is greater than 256 µg/mL; in assay [8], greater than 256 µg/mL; in assay [9], 16 µg/mL (≈ 45.8 µM); in assay [10], 8 µg/mL (≈ 22.9 µM); in [11], 8 µg/mL (≈ 22.9 µM); in assay [12], 16 µg/mL (≈ 45.8 µM). Besides, the results for the MIC in [13] and in [14] were 16 µg/mL (≈ 45.8 µM) and 2 µg/mL (≈ 5.72 µM), respectively.

`C/C(=N\N=C1/SCC(=O)N1Cc1cccc2ccccc12)c1ccccn1`: the minimum inhibitory concentration (MIC) in assay [1], in assay [2], in assay [3], in assay [4], in assay [5] and in assay [6] was greater than 256 µg/mL each time. Besides, the MIC in [7] is greater than 256 µg/mL; in assay [8] it was greater than 256 µg/mL; in assay [9], 2 µg/mL (≈ 5.34 µM); in assay [10] it was 2 µg/mL (≈ 5.34 µM); in assay [11], 2 µg/mL (≈ 5.34 µM); in [12], 2 µg/mL (≈ 5.34 µM). In addition, the MIC in assay [13] and in [14] was 2 µg/mL (≈ 5.34 µM) in each case.

With `C/C(=N\N=C1/SCC(=O)N1Cc1ccc([N+](=O)[O-])cc1)c1ccccn1`, the MIC in assay [1], in assay [2], in [3], in [4], in assay [5] and in assay [6] was greater than 256 µg/mL each time. The minimum inhibitory concentration (MIC) in assay [7] was greater than 256 µg/mL; in assay [8], greater than 256 µg/mL; in [9], 4 µg/mL (≈ 10.8 µM); in assay [10] it was 32 µg/mL (≈ 86.6 µM); in [11], 4 µg/mL (≈ 10.8 µM); in [12] it was 32 µg/mL (≈ 86.6 µM). For the same compound, the MIC in assay [13] and in [14] was 4 µg/mL (≈ 10.8 µM) in each case.

For the compound `O=C1CS/C(=N\N=C2CCCCCCC2)N1Cc1cccc2ccccc12`, the MIC in assay [1], in assay [2], in [3], in [4], in [5] and in assay [6] was greater than 256 µg/mL in each case. For the same compound, the MIC was greater than 256 µg/mL in assay [7]; greater than 256 µg/mL in assay [8]; 4 µg/mL (≈ 10.5 µM) in assay [9]; 32 µg/mL (≈ 84.3 µM) in assay [10]; 8 µg/mL (≈ 21.1 µM) in [11]; 4 µg/mL (≈ 10.5 µM) in assay [12]. Further, the MIC in assay [13] and in assay [14] was 4 µg/mL (≈ 10.5 µM) throughout.

For `C/C(=N\N=C1/SCC(=O)N1Cc1cccc2ccccc12)c1cccs1`, the MIC in assay [1], in [2], in [3], in assay [4], in assay [5] and in assay [6] was greater than 256 µg/mL throughout. Besides, the MIC in assay [7] is greater than 256 µg/mL; in assay [8], greater than 256 µg/mL; in [9], 2 µg/mL (≈ 5.27 µM); in [10], 8 µg/mL (≈ 21.1 µM); in assay [11] it was 2 µg/mL (≈ 5.27 µM); in [12], 16 µg/mL (≈ 42.2 µM). Also, the figures for the MIC in assay [13] and in [14] were 16 µg/mL (≈ 42.2 µM) and 2 µg/mL (≈ 5.27 µM), respectively.

Turning to `C/C(=N\N=C1/SCC(=O)N1Cc1cccc2ccccc12)C1CCCCC1`, the MIC in assay [1], in assay [2], in assay [3], in [4], in assay [5] and in assay [6] was greater than 256 µg/mL throughout. The MIC in assay [7] is greater than 256 µg/mL; in [8] it was greater than 256 µg/mL; in assay [9], 8 µg/mL (≈ 21.1 µM); in assay [10], 8 µg/mL (≈ 21.1 µM); in [11] it was 256 µg/mL (≈ 675 µM); in assay [12] it was 2 µg/mL (≈ 5.27 µM). Besides, the MIC in assay [13] and in [14] was 16 µg/mL (≈ 42.2 µM) each time.

As for `O=C1CS/C(=N\N=C\c2cccc3ccccc23)N1Cc1ccc([N+](=O)[O-])cc1`, the MIC in assay [1], in assay [2], in assay [3], in assay [4], in assay [5] and in assay [6] was greater than 256 µg/mL each time. In addition, the MIC in assay [7] is greater than 256 µg/mL; in [8], greater than 256 µg/mL; in assay [9], 256 µg/mL (≈ 633 µM); in [10] it was 64 µg/mL (≈ 158 µM); in assay [11], 16 µg/mL (≈ 39.6 µM); in [12], 8 µg/mL (≈ 19.8 µM). Further, the minimal inhibitory concentration (MIC) in [13] and in assay [14] was 8 µg/mL (≈ 19.8 µM) in each case.

As to `C/C(=N\N=C1/SCC(=O)N1Cc1cccc2ccccc12)c1ccccc1`, the MIC in assay [1], in [2], in assay [3], in assay [4], in assay [5] and in assay [6] was greater than 256 µg/mL in each case. The MIC in [7] was greater than 256 µg/mL; in assay [8], greater than 256 µg/mL; in assay [9] it was 2 µg/mL (≈ 5.36 µM); in assay [10] it was 8 µg/mL (≈ 21.4 µM); in assay [11] it was 2 µg/mL (≈ 5.36 µM); in [12], 32 µg/mL (≈ 85.7 µM). Moreover, the MIC in [13] is 32 µg/mL (≈ 85.7 µM); in [14], 8 µg/mL (≈ 21.4 µM).

On to `C/C(=N\N=C1/SCC(=O)N1Cc1cccc2ccccc12)c1ccco1`, for which the MIC in [1], in assay [2], in [3], in assay [4], in [5] and in assay [6] was greater than 256 µg/mL each time. In addition, the MIC in assay [7] is greater than 256 µg/mL; in [8], greater than 256 µg/mL; in assay [9] it was 32 µg/mL (≈ 88 µM); in assay [10] it was 32 µg/mL (≈ 88 µM); in [11] it was 128 µg/mL (≈ 352 µM); in [12] it was 4 µg/mL (≈ 11 µM). In addition, the MIC in assay [13] and in [14] was 4 µg/mL (≈ 11 µM) throughout.

In the case of `O=C1CS/C(=N\N=C\c2cccnc2)N1Cc1ccc([N+](=O)[O-])cc1`, the MIC in assay [1], in assay [2], in assay [3], in [4], in [5] and in assay [6] was greater than 256 µg/mL each time. The MIC was greater than 256 µg/mL in assay [7]; greater than 256 µg/mL in assay [8]; 256 µg/mL (≈ 720 µM) in [9]; 32 µg/mL (≈ 90 µM) in [10]; 256 µg/mL (≈ 720 µM) in [11]; 128 µg/mL (≈ 360 µM) in [12]. For the same compound, the MIC in assay [13] and in [14] was 32 µg/mL (≈ 90 µM) throughout.
